Data taken from ChEMBL document CHEMBL1275242, “Antifungal susceptibility profile of human-pathogenic species of Lichtheimia” (2010).
≈ marks a conversion by molar mass, not a printed value. Numbered stars: 1 amine (or outer) side, 2 acyl side, 3 side chain; on linkers, the order of the positions; unused ones are H or OH. Bridge positions count the residues as written; N and C are the ends. Square brackets hold non-standard residues; d marks the D form. Peptide text beside a SMILES is read from it. * marks the point of attachment. hTyr(3S-OH,4S-OH,3'-OSO3H) = N[C@H](C(=O)O)[C@H](O)[C@@H](O)c1ccc(O)c(OS(=O)(=O)O)c1; pTerphenylCO(4''-OnC5H11) = CCCCCOc1ccc(-c2ccc(-c3ccc(C(=O)*)cc3)cc2)cc1; Orn(4R-OH,5R-OH) = O=C([C@H](C[C@@H](O)[C@@H](O)N[*:3])N[*:1])[*:2]; hTyr(3S-OH,4S-OH) = N[C@H](C(=O)O)[C@H](O)[C@@H](O)c1ccc(O)cc1; Pro(3S-OH,4S-Me) = C[C@H]1CN[C@H](C(=O)O)[C@H]1O; X1 = CCCCCOc1ccc(-c2cc(-c3ccc(C(=O)*)cc3)no2)cc1; Gln(3R-OH) = NC(=O)C[C@@H](O)[C@H](N)C(=O)O; Hyp = O=C(O)[C@@H]1C[C@@H](O)CN1

Experiments:
Type in all cases: functional
Lichtheimia corymbifera [1] = assay: Antifungal activity against Lichtheimia corymbifera clinical isolate after 24 hrs by EUCAST method
In short: (§1)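 EUCAST broth microdilution, with spore inoculum counted in a hematocytometer. Final drug concentrations were 16 to 0.03 or 8 to 0.015 mg/liter depending on agent. Plates were incubated at 35°C in humid air and read visually with a mirror at 24 and 48 h. Endpoint was complete visual growth inhibition, except for echinocandins, where it was MEC (altered hyphal morphology versus growth control). Aspergillus QC strains were included.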

Lichtheimia corymbifera [2] = assay: Antifungal activity against Lichtheimia corymbifera clinical isolate after 48 hrs by EUCAST method; in short: as §1
[3] = Antifungal activity against Lichtheimia ornata clinical isolate after 48 hrs by EUCAST method; in short: as §1
[4] = Antifungal activity against Lichtheimia ornata clinical isolate after 24 hrs by EUCAST method; in short: as §1
[5] = Antifungal activity against Lichtheimia ramosa clinical isolate after 24 hrs by EUCAST method; in short: as §1
[6] = Antifungal activity against Lichtheimia ramosa clinical isolate after 48 hrs by EUCAST method; in short: as §1

Compound | MIC (Lichtheimia corymbifera [1]) [µg/mL] | MIC (Lichtheimia corymbifera [2]) [µg/mL] | MIC [3] [µg/mL] | MIC [4] [µg/mL] | MIC [5] [µg/mL] | MIC [6] [µg/mL]
CC[C@H](C)C[C@H](C)CCCCCCCCC(=O)N[C@H]1C[C@@H](O)[C@@H](NCCN)NC(=O)[C@@H]2[C@@H](O)CCN2C(=O)[C@H]([C@H](O)CCN)NC(=O)[C@H]([C@H](O)[C@@H](O)c2ccc(O)cc2)NC(=O)[C@@H]2C[C@@H](O)CN2C(=O)[C@H]([C@@H](C)O)NC1=O [CASPOFUNGIN] | 9.27 (≈ 8.48 µM) | 10 (≈ 9.16 µM) | 32 (≈ 29.3 µM) | 32 (≈ 29.3 µM) | 11 (≈ 10.1 µM) | 21.4 (≈ 19.6 µM)
CCC(C)n1ncn(-c2ccc(N3CCN(c4ccc(OCC5COC(Cn6cncn6)(c6ccc(Cl)cc6Cl)O5)cc4)CC3)cc2)c1=O (centres undefined) [ITRACONAZOLE] | 0.62 (≈ 0.879 µM) | 1.03 (≈ 1.46 µM) | 1 (≈ 1.42 µM) | 0.5 (≈ 0.709 µM) | 0.92 (≈ 1.3 µM) | 2.38 (≈ 3.37 µM)
C[C@@H]1[C@H](O)[C@@H](C)/C=C/C=C/C=C/C=C/C=C/C=C/C=C/[C@H](O[C@@H]2O[C@H](C)[C@@H](O)[C@H](N)[C@@H]2O)C[C@@H]2O[C@](O)(C[C@@H](O)C[C@@H](O)[C@H](O)CC[C@@H](O)C[C@@H](O)CC(=O)O[C@H]1C)C[C@H](O)[C@H]2C(=O)O [AMPHOTERICIN B] | 0.07 (≈ 0.0758 µM) | 0.14 (≈ 0.152 µM) | 0.12 (≈ 0.13 µM) | 0.12 (≈ 0.13 µM) | 0.08 (≈ 0.0866 µM) | 0.14 (≈ 0.152 µM)
CCCCCOc1ccc(-c2ccc(-c3ccc(C(=O)N[C@H]4C[C@@H](O)[C@@H](O)NC(=O)[C@@H]5[C@@H](O)[C@@H](C)CN5C(=O)[C@H]([C@@H](C)O)NC(=O)[C@H]([C@H](O)[C@@H](O)c5ccc(O)cc5)NC(=O)[C@@H]5C[C@@H](O)CN5C(=O)[C@H]([C@@H](C)O)NC4=O)cc3)cc2)cc1 [ANIDULAFUNGIN] ({pTerphenylCO(4''-OnC5H11)}-[Orn(4R-OH,5R-OH)]T[Hyp][hTyr(3S-OH,4S-OH)]T[Pro(3S-OH,4S-Me)]; lactam 1-C) | 1.99 (≈ 1.75 µM) | 10.8 (≈ 9.48 µM) | 32 (≈ 28.1 µM) | 4 (≈ 3.51 µM) | 3.58 (≈ 3.14 µM) | 5.15 (≈ 4.52 µM)
C[C@@H](c1ncncc1F)[C@](O)(Cn1cncn1)c1ccc(F)cc1F [VORICONAZOLE] | 11.1 (≈ 31.8 µM) | 11.5 (≈ 33 µM) | 16 (≈ 45.8 µM) | 16 (≈ 45.8 µM) | 12.6 (≈ 36 µM) | 15.1 (≈ 43.1 µM)
CN(C/C=C/C#CC(C)(C)C)Cc1cccc2ccccc12 [TERBINAFINE] | 0.48 (≈ 1.65 µM) | 0.75 (≈ 2.57 µM) | 0.5 (≈ 1.72 µM) | 0.25 (≈ 0.858 µM) | 0.56 (≈ 1.92 µM) | 1 (≈ 3.43 µM)
C[C@@H](c1nc(-c2ccc(C#N)cc2)cs1)[C@](O)(Cn1cncn1)c1ccc(F)cc1F [RAVUCONAZOLE] | 1.34 (≈ 3.06 µM) | 1.86 (≈ 4.25 µM) | 2 (≈ 4.57 µM) | 1 (≈ 2.29 µM) | 1.44 (≈ 3.29 µM) | 3.42 (≈ 7.82 µM)
CCCCCOc1ccc(-c2cc(-c3ccc(C(=O)N[C@H]4C[C@@H](O)[C@@H](O)NC(=O)[C@@H]5[C@@H](O)[C@@H](C)CN5C(=O)[C@H]([C@H](O)CC(N)=O)NC(=O)[C@H]([C@H](O)[C@@H](O)c5ccc(O)c(OS(=O)(=O)O)c5)NC(=O)[C@@H]5C[C@@H](O)CN5C(=O)[C@H]([C@@H](C)O)NC4=O)cc3)no2)cc1 [MICAFUNGIN] (X1-[Orn(4R-OH,5R-OH)]T[Hyp][hTyr(3S-OH,4S-OH,3'-OSO3H)][Gln(3R-OH)][Pro(3S-OH,4S-Me)]; lactam 1-C) | 8.92 (≈ 7.02 µM) | 12.6 (≈ 9.95 µM) | 32 (≈ 25.2 µM) | 32 (≈ 25.2 µM) | 6.85 (≈ 5.39 µM) | 21.4 (≈ 16.8 µM)
CC[C@@H]([C@H](C)O)n1ncn(-c2ccc(N3CCN(c4ccc(OC[C@@H]5CO[C@@](Cn6cncn6)(c6ccc(F)cc6F)C5)cc4)CC3)cc2)c1=O [POSACONAZOLE] | 0.37 (≈ 0.528 µM) | 0.58 (≈ 0.828 µM) | 0.25 (≈ 0.357 µM) | 0.25 (≈ 0.357 µM) | 0.32 (≈ 0.457 µM) | 0.69 (≈ 0.985 µM)
